Laboratory results from ChEMBL document CHEMBL1149430, “Optimization of diarylamines as non-nucleoside inhibitors of HIV-1 reverse transcriptase” (Bioorg Med Chem Lett, 2006).
pEC50: −log10 of the molar value.

Columns and labels:
MT2 = assay: Cytotoxicity against human MT2 cells by MTT assay; format: functional
[1] = test system: Human immunodeficiency virus 1; assay: Antiviral activity against HIV1 3B in MT2 cells by MTT assay; format: functional, organism-based; conditions: for EC50: mt2; for pEC50: Human immunodeficiency virus 1, 3B, MT2, read-out: EC50
Procedure, shortened: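 HIV-1 IIIB infection of MT-2 human T cells, with MTT colorimetric read-out of cell protection.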

SMILES	CC50 (MT2) [µM]	EC50 [1]	pEC50 [1]
N#Cc1ccc(Nc2nccs2)cc1OCc1cccs1	4.1	Not Active	
N#Cc1ccc(Nc2nccs2)cc1OCc1ccsc1	1.1	Not Active	
COc1ccc(Nc2nc(CO)cs2)cc1OCC=C(C)C	80		5.05
Clc1ccc(Nc2nccs2)cc1OCC1=CCCC1	15		5.30
CC1=C(COc2cc(Nc3nccs3)ccc2Cl)CCC1	11	Not Active	
CC(C)=CCOc1cc(Nc2nc(C)cc(N)n2)ccc1Cl	< 0.004	Not Active	
COCc1ccnc(Nc2ccc(Cl)c(OCC=C(C)C)c2)n1	> 25	Not Active	
COc1ccnc(Nc2ccc(C)c(OCC=C(C)C)c2)n1	41		6.49
Clc1ccc(Nc2nccs2)cc1OCc1ccsc1	38		5.26
N#Cc1ccc(Nc2nccs2)cc1OCc1ccco1	18		5.92
CC(C)=CCOc1cc(Nc2nccc(CO)n2)ccc1Cl	0.22	Not Active	
CC(C)=CCOc1cc(Nc2nccs2)ccc1C(=O)O	17	Not Active	
Clc1ccc(Nc2nccs2)cc1OCc1ccoc1	26		5.15
N#Cc1ccc(Nc2nccs2)cc1OCc1nccs1	20		5.35
CC/C(C)=C\COc1cc(Nc2nccs2)ccc1Cl	18		6.00
COc1cc(N)nc(Nc2ccc(Cl)c(OCC=C(C)C)c2)n1	19		
Clc1ccc(Nc2nccs2)cc1OCc1nccs1	20	Not Active	
N#Cc1ccc(Nc2nccs2)cc1OCC1=CCCC1	1.7	Not Active	
CC(C)=CCOc1cc(Nc2ncc(Br)c(N)n2)ccc1Cl	12		6.15
COc1cc(OC)nc(Nc2ccc(Cl)c(OCC=C(C)C)c2)n1	28		
Clc1ccc(Nc2nccs2)cc1OCc1cccs1	38		5.00
N#Cc1ccc(Nc2nccs2)cc1OCc1ccoc1	4	Not Active	
CC(C)=CCOc1cc(Nc2nccs2)ccc1C#N	0.75		
Clc1ccc(Nc2nccs2)cc1OCc1ccco1	18		5.40
CSc1ccnc(Nc2ccc(Cl)c(OCC=C(C)C)c2)n1	2.8		
Clc1ccc(Nc2nccs2)cc1OCC1CCCCC1	15	Not Active	
CC(C)=CCOc1cc(Nc2nc(N)cc(Cl)n2)ccc1Cl	0.014	Not Active	
Clc1ccc(Nc2nccs2)cc1OCc1ccccc1	17		5.22
CC(C)=CCOc1cc(Nc2ncccn2)ccc1Cl	2.5		
